In the EternaBench riboswitch data:

Tested on: MS2 coat protein
Experiment: apparent Kd, MS2 coat protein; higher = weaker binding; RNA-MaP array; FMN 200 µM where present
How it was run: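 Designs were transcribed by stalled E. coli RNA polymerase on Illumina sequencing-chip clusters. They were titrated with SNAP-549-labelled MS2 coat protein from 0.7 or 1.5 nM, doubling to 3 µM, without and then with constant ligand. Buffer: 100 mM Tris-HCl pH 7.5, 80 mM KCl, 4 mM MgCl2, BSA, DTT, yeast tRNA, Tween-20. Green signal was normalised to red-channel RNA signal and control-cluster median Fmax. Apparent Kd is the median of filtered per-cluster binding-curve fits.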

[1] = designed as: OFF switch for flavin mononucleotide, no ligand
[2] = ligand present: flavin mononucleotide, designed as: OFF switch for flavin mononucleotide
[3] = designed as: ON switch for flavin mononucleotide, no ligand
[4] = ligand present: flavin mononucleotide, designed as: ON switch for flavin mononucleotide

| Sequence | apparent Kd [1] [nM] | apparent Kd [2] [nM] | apparent Kd [3] [nM] | apparent Kd [4] [nM] |
| --- | --- | --- | --- | --- |
| AUCUGGUCCUUACGCCCACAUGAGGAUCACCCAUGUCAGGCACAGGAUAUCCCGGGAGCUUUGGUGGAGAAGGGUGCCCUUGGG | 55.6 | 100 |  |  |
| GAGUGACAUGAGGAUCACCCAUGUGAGGAUAUCGGACGGACCUUGUUGGCUUCCGCCGCGAGAAGGCACCUCGG | 43.9 | 40.2 |  |  |
| AGCAAGUCAGGAUAUGCGAAGUCAGGACACACACUGACGAAGCAGAAGGGACAUGAGGAUCACCCAUGUAAGCA | 29.1 | 42.9 |  |  |
| UCUAAUUAGUGAGGAUAUACAUAAUUUAUUACUGUAGAAGGCACAAACCUCAAGACAUGAGGAUCACCCAUGUGGUAUUUAGAU | 158 | 362 |  |  |
| AACAAUCUAUCUGAGGAUAUCAUGUCAAAGACAUGAGGAUCACCCAUGUACCAGGAAACUGGAUAUGAGAAGGCAGAUAGAUUGA |  |  | 199 | 22.8 |
| GGACAUUUACAGAAGGGCAAGUUGGAUCGCGGAUAACGCGAUCCGACUUGCAGGAUAUGUUGAACAUGAGGAUCACCCAUGUCC |  |  | 12 | 9.8 |
| AGUAGUUUAACAUGAGGAUCACCCAUGUAUCUAUCUGUAACCUAGGAUAUGGACGUUGUAUUUAACCAGAAGGAGGAUCGUUUA |  |  | 28.5 | 17 |
| UGUCGGAGCAGAGGAUAUUACAUGAGGAUCACCCAUGUAUGAACCAAUAGCUGGAAACAGCAAUGUAAGAAGGCUGCUCCUACA | 12.5 | 147 |  |  |
| UUUACGAAAGUCGAACGAUGUAGCAGAAGGACAUGAGGAUCACCCAUGUCAGCUGUAACAGCCAUGUAGGAUAUGCUACAUAAA | 5.78 | 5.92 |  |  |
| UCGACGAAAGUCGAACGAUGUAGCAGAAGGACAUGAGGAUCACCCAUGUCAGCUGUAACAGCCAUGUAGGAUAUGCUACAUCGC | 4.27 | 5.7 |  |  |
| CCGGCUGCUGUGAGGAUAUGCCUGUGGGUGCGUGGGUAGAAGGCACAUGAGGAUCACCCAUGUCCUGCGGCUCG | 501 | 327 |  |  |
| GUAUGACAAAGUCAUACCGCUUUGACAUGAGGAUCACCCAUGUAGGAUAUAUUAAUCAAAGAUUAAUAGAAGGACAUGUUUCUU | 43.7 | 114 |  |  |
| UUAAUUAACAAGAAGGCAUACAUGAGGAUCACCCAUGUUCUACAUGGAUAAUGAGGAUAUUGCUAAUACAUGAGGAUCACCCAU | 53.6 | 50.8 |  |  |
| CGCUGUCAUGCAGGAUAUGCAUUGGAUUGCAAUGCAGAAGGGCGAUUACAUGAGGAUCACCCAUGUGUAGACAGUGAAGAAGAG |  |  | 160 | 12.6 |
| GGAUAGGACAGAGGAUAUACGUGCUAGAGAUACUAGCAAAAUUUCAUCACAUGAGGAUCACCCAUGUAGAAGGCUGUCCUAUCG | 4.81 | 8.63 |  |  |
| ACAUGAGGAUCACCCAUGUGAACAUAGGAUAUUGGUGAUCAGGCGUGUUAUACAGGAUAUGUCUGCGAGAAGGGUGCACGUUGC |  |  | 676 | 231 |
| GAUCCUUCUGUUAGGAUAUGCUUUGGGCUUCCGCAGCAGAAGGAACAUGAGGAUCACCCAUGUCCAAUGCCGUC | 56.6 | 63.9 |  |  |
| UUACCUUAUGAGAAGGCGGUCAUGAAACAUGAUCGAGGAUAUCAUGUAAACAUGAGGAUCACCCAUGUAUGGGUAUUAUGGUAU |  |  | 142 | 27.3 |

| Sequence | apparent Kd [1] [nM] | apparent Kd [2] [nM] | apparent Kd [3] [nM] | apparent Kd [4] [nM] |
| --- | --- | --- | --- | --- |
| ACAUACAUUCGAGGAUAUCGGUGAGAAAUCUUACGAGAAGGCGAUUCAUGAUUUAUUAUCCUGGACAUGAGGAUCACCCAUGUA |  |  | 97.5 | 61.1 |
| UUUUUAUUUGCAGGAUAUUGUAUUUUAUUACAUCAAGAAGGGCAUUACAUGAGGAUCACCCAUGUCUUCCUAUGGUUAACUAGU | 12.3 | 10.2 |  |  |
| GGGCGCCACGUAGGAUAUCUUCCGUAUGGGUCCCAUCAUAGCACAUGAGGAUCACCCAUGUGGGUAGAGAAGGACGGUUUGCCG | 221 | 59.5 |  |  |
| GGAAAUCAUGUAGGAUAUGCAUGGCGAAGCUACGCAGAAGGACAUGAGGAUCACCCAUGUUAUAGCUACCCAGUUAGGUGGCAA | 122 | 172 |  |  |
| AUUAUGACCGAGUAAAGCUUCAAAACAUGAGGAUCACCCAUGUAGGAUAUCAGCACGAUAAGUGCUGAGAAGGACAUCUCGGUC | 14.3 | 15.1 |  |  |
| GGAUGACAAAGUCAUCCCGCUUUGACAUGAGGAUCACCCAUGUAGGAUAUAUUAAUCAAAGAUUAAUAGAAGGACAUGUUUCUG | 72.4 | 174 |  |  |
| GCCAUCGGGUGAGGAUAUAAAAUUAUAAUUAAAUUAGAAGGCACCUCAUAAGACAUGAGGAUCACCCAUGUAGUUAAGAUGGCA |  |  | 87.6 | 29.5 |
| CCCAUGUCAGGAUAUCUAAGAGAGGGCCAGCCCUCUCCUCCGGAGAAGGGACAUGAGGAUCACCCAUGUAAAAC | 129 | 25.5 |  |  |
| CCAUGGCAUGUAGGAUAUGUCUGACAAAGUCAGACAGAAGGACAUGAGGAUCACCCAUGUAAAAGAAAACCAACAUAGCCAUGG | 6.23 | 5.88 |  |  |
| GUUGUGUCAGGAUAUACGUUUGUUUUUUUUUUUGUUGUUUAGUAGAAGGGACAUGAGGAUCACCCAUGUUUGUU | 25.7 | 28.2 |  |  |
| GGACAUUUACAGAAGGGCAAGCUCGAAAGCGGAGAACGCGAACGAGCUUGCAGGAUAUGUUGAACAUGAGGAUCACCCAUGUCU |  |  |  | 7.08 |
| UGACCAGUCCAGAAGGUGACGUCUGCAACUAGUCAAGGAUAUGGGUUGGUUCACGGUCGGCUACAUGAGGAUCACCCAUGUACC |  |  | 8.26 | 5.87 |
| AGUACUACAGGAUAUACAUGAGUGAUACUCAUAUACCUUCUACAUGAGGAUCACCCAUGUAGAAGGGUAGUACA | 15.3 | 12.5 |  |  |
| UCACGAGACUAAGGAUAUGGAGUGUCAACAUAAAACAUGAGGAUCACCCAUGUAAAGAGUACGAUUCAGAAGGUAGAGACGUGA |  |  | 43 | 25.1 |
| CGCUCAAUUACUUUGAAUAGAAUCAGAAGGCGUUACAUGAGGAUCACCCAUGUUAUGACGUGUAACGAGGAUAUGAAUUGAGCG | 7.18 | 30.5 |  |  |
| AAUAAACAUGAGGAUCACCCAUGUAAGGAUAUGCGAACAAUAAGAAGACAAUAAUAAAGCAGAAGGUACAAGAG | 78.1 | 96.2 |  |  |
| UUAGAAUUUGCAGGAUAUUGUAUUUUAUUACAUCAAGAAGGGCAUUACAUGAGGAUCACCCAUGUUAACAUGGUUAUAAAUUUU | 94.8 | 29.5 |  |  |
| CGUGACGACAUAGGAUAUUGAUACAUGAGGAUCACCCAUGUCACCCAUUUAUAUAUUAGUGAUGACAAGAAGGAUGUGGUCACG |  |  | 33.3 | 7.13 |
